Experimental data taken from article PMC4168784 (ACS Chemical Biology, 2014).
Like-named read-outs stand apart in the source and are kept apart here. Square brackets hold non-standard residues; d marks the D form. Peptide text beside a SMILES is read from it. Orn(N5-OH,N5-Ac) = CC(=O)N(O)CCC[C@H](N)C(=O)O

Tests used:
YxeB-S142-6×His [1] = target: T1, YxeB-S142-6×His (Bacillus cereus, UniProt Q81IK3, L142S); test: Fluorescence quenching; type: binding
T1 sequence (Q81IK3 19-306 L142S): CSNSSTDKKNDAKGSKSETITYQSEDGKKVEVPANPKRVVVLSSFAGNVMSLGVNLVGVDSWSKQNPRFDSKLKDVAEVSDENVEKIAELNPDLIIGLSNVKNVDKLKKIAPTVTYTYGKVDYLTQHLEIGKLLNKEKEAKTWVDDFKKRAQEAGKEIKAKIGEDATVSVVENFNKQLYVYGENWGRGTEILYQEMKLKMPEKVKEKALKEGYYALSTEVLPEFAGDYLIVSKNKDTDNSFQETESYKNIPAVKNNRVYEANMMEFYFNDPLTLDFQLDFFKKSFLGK

YxeB-S142-6×His [2] = target: T1, YxeB-S142-6×His; test: Substrate binding assay using RP-HPLC; settings: bound = substrate detected in the protein complex analyzed by RP-HPLC
Summary of the method: (§1)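 His-tagged protein (2 μM) was bound to Ni-agarose beads in TBS over 2 h at RT. Substrate was added for 10 min at RT: 10 μM metal complex or 20 μM apo-ligand. Pellets were washed twice, then extracted with 20% acetonitrile (Ga complex) or 0.1% TFA for 20 min. C18 RP-HPLC at 220 nm followed, with a 0–25% acetonitrile gradient.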

YxeB-L142-6×His [3] = target: T2, YxeB-L142-6×His (Bacillus cereus, UniProt Q81IK3); test: Substrate binding assay using RP-HPLC; settings: bound = substrate detected in the protein complex analyzed by RP-HPLC
T2 sequence (Q81IK3 19-306): T1 sequence (Q81IK3 19-306 L142S)
Summary of the method: as §1

YxeB-L142-6×His [4] = target: T2, YxeB-L142-6×His; test: Fluorescence quenching; type: binding
[5] = test system: DFO:YxeB-L142-6×His complex; test: Iron exchange experiment in vitro analysed by RP-HPLC; type: biochemical, Bacillus cereus; settings: for metal exchange rate (FO formed): 0.2 nmol/mL added; for FO bound to YxeB (iron transferred to DFO): 0.2 nmol/mL metal–substrate added to YxeB:DFO, 40 min incubation
[6] = Iron exchange experiment without the YxeB protein; settings: 0.2 μM AcFO, 4 μM DFO, no protein; up to 24 h
Summary of the method: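 No protein was present: 4 μM DFO and 0.2 μM acetylated ferrioxamine (final concentrations) were mixed in TBS at RT. Samples taken at 0 and 5 min and at 1, 3 and 24 h went directly onto C18 RP-HPLC (0.1% TFA/acetonitrile, 0–25% over 50 min, 220 nm).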

[7] = test system: DFO:YxeB-S142-6×His complex; test: Iron exchange experiment in vitro analysed by RP-HPLC; type: biochemical, Bacillus cereus
Summary of the method: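 His-tagged YxeB (2 μM), 4 μM DFO and Ni-agarose beads were mixed 2 h at RT in TBS, then given 0.2 μM (final) acetylated ferrioxamine. Pelleted aliquots were washed twice and eluted 20 min in 0.01% TFA. Eluates ran on C18 RP-HPLC (0.1% TFA/acetonitrile, 0–25% over 50 min, 220 nm) to quantify bound ligands.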

TC137 strain [8] = test: Disc diffusion assay; type: cell-based, Bacillus cereus; settings: 10 nmol infused in the disc (supplement: 10 pmol)
Summary of the method: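 Sterile filter discs were loaded with 10 nmol siderophore; 6 μL DMSO served as the negative control. Growth was scored around each disc.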

TC137 strain [9] = test: Growth assay in iron-limited minimum medium; type: cell-based, Bacillus cereus; settings: 10 or 100 nM siderophore in iron-limited minimum medium
[10] = cited from earlier work
YxeB-S142-6×His [11] = target: T1, YxeB-S142-6×His; settings: calculated previously; cited from earlier work
[12] = test system: DFO:YxeB-S142-6×His complex; test: Fe-/Ga-/Cr-DFO substrate binding; type: biochemical, Bacillus cereus; settings: ICP analysis; for metal exchange rates or displaced substrate rates: 0.2 nmol/mL added, 30 min incubation; for substrates bound to YxeB except DFO: 0.2 nmol/mL metal–substrate added to YxeB:DFO, after 30 min incubation
Summary of the method: (§2)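 2 μM His-tagged YxeB variant, 4 μM DFO and Ni-agarose beads were shaken 2 h at RT in TBS (25 mM Tris-HCl, pH 7.4). Then 0.2 μM (final) Fe-, Ga- or Cr-hydroxamate was added at RT. Pellets collected at 0–30 min were digested overnight in 3.5% nitric acid and measured by ICP with 0.1 ppm Eu internal standard. Results are the mean of three experiments, with standard errors.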

[13] = test system: DFO:YxeB-L142-6×His complex; test: Fe-/Ga-/Cr-DFO substrate binding; type: biochemical, Bacillus cereus; settings: ICP analysis; for metal exchange rates or displaced substrate rates: 0.2 nmol/mL added, 30 min incubation; for substrates bound to YxeB except DFO: 0.2 nmol/mL metal–substrate added to YxeB:DFO, after 30 min incubation
Summary of the method: as §2

[14] = test system: DFO:YxeB-L/S142-6×His complex; test: ICP exchange or displacement assay, text statements covering both variants; type: biochemical, Bacillus cereus; settings: 0.2 μM added; for metal (Ga, Fe, Cr) contained in the YxeB complexes: both YxeB-L142 and -S142 complexes; for amounts of metal transferred after 5 min incubation: both variants; for Ga and Fe transferred to the DFO:YxeB complex: within the 5 min incubation time
Summary of the method: as §2

YxeB-L142-6×His [15] = target: T2, YxeB-L142-6×His; settings: calculated previously; cited from earlier work
[16] = test system: wild-type strains, TC128 and TC129; test: Cr-DFO and Ga-DFO import, metal in cells measured by ICP; type: cell-based, Bacillus cereus; settings: 2 μM metal complex added in the culture
Summary of the method: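 B. cereus cultures at OD600 0.8–1.3 received 2 μM metal–siderophore complex. Incubation was 120 min for Cr and 80 min for Ga, by which point OD600 was 1.6–2.1. Cell-associated Cr or Ga was then quantified by ICP. Values are the average of two independent experiments, with standard errors.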

[17] = read-out: Kd (nM) by FQ assay, calculated by Hyperquad, SD in parentheses
[18] = read-out: Kd (nM) by FQ assay, calculated using fluorescence quenching data previously described

Compound: CC(=O)NCCCCCN(O)C(=O)CCC(=O)NCCCCCN(O)C(=O)CCC(=O)NCCCCCN(O)C(C)=O [AcDFO]
- Kd (YxeB-S142-6×His [1]): 30.7 nM
- binding assay (HPLC) (YxeB-S142-6×His [2]): bound ^d
- binding assay (HPLC) (YxeB-L142-6×His [3]): bound ^d

Compound: CC(=O)NCCCCCN(O)C(=O)CCC(=O)NCCCCCN(O)C(=O)CCC(=O)NCCCCCN(O)C(C)=O.[Fe+3] [AcFO]
- Kd (YxeB-L142-6×His [4]; [17]): 25.4 nM
- exchange amount (FO formed) after 8 min incubation ([5]; 0.2 μM AcFO added, 8 min): approximately 0.2 μM
- incubation time after which iron exchange with YxeB was complete ([5]; 0.2 μM AcFO, 4 μM DFO, 2 μM YxeB-L142-6×His): 2 min
- AcDFO bound to YxeB ([5]; RP-HPLC, 0.2 nmol/mL AcFO added, 40 min): 0.110 nmol/mL sample
- metal exchange rate (FO formed) ([5]; RP-HPLC, 40 min): 77%
- FO bound to YxeB (iron transferred to DFO) ([5]; RP-HPLC): 0.153 nmol/mL sample
- rate of iron-released substrate remaining bound to YxeB ([5]; RP-HPLC, AcDFO after AcFO addition): 55%
- iron exchange between AcFO and DFO without YxeB [6]: did not occur
- Kd (YxeB-S142-6×His [1]; [17]): 31.6 nM
- binding assay (HPLC) (YxeB-S142-6×His [2]): bound ^d
- AcDFO bound to YxeB ([7]; 0.2 nmol/mL AcFO added): 0.089 nmol/mL sample
- metal exchange rate (FO formed) ([7]; 0.2 nmol/mL AcFO added): 72%
- FO bound to YxeB (iron transferred to DFO) ([7]; 0.2 nmol/mL AcFO added, 10 min incubation): 0.144 nmol/mL sample
- rate of iron-released substrate remaining bound to YxeB ([7]; AcDFO after AcFO addition): 45%
- binding assay (HPLC) (YxeB-L142-6×His [3]): bound ^d

Compound: CC(=O)N(O)CCCCCNC(=O)CCC(=O)N(O)CCCCCNC(=O)CCC(=O)N(O)CCCCCN [DFO, desferrioxamine B]
- growth around a disc containing the siderophore (TC137 strain [8]): did not grow
- growth of TC137 compared to wild-type strains TC129 and TC128 (TC137 strain [9]): delayed
- pFe^III [10]: 26.6
- Kd (YxeB-S142-6×His [11]): 35.9 nM

Compound: CC(=O)N(O)CCC[C@@H]1NC(=O)CNC(=O)CNC(=O)CNC(=O)[C@H](CCCN(O)C(C)=O)NC(=O)[C@H](CCCN(O)C(C)=O)NC1=O [DFch, desferrichrome] (cyclo(GGG[Orn(N5-OH,N5-Ac)][Orn(N5-OH,N5-Ac)][Orn(N5-OH,N5-Ac)]))
- growth around a disc containing the siderophore (TC137 strain [8]): did not grow
- Kd (YxeB-L142-6×His [4]): 104 nM
- growth of TC137 compared to wild-type strains TC129 and TC128 (TC137 strain [9]): delayed
- Kd (YxeB-S142-6×His [1]): 23 nM
- binding assay (HPLC) (YxeB-S142-6×His [2]): bound ^d
- binding assay (HPLC) (YxeB-L142-6×His [3]): bound ^d

Compound: CC(=O)N([O-])CCCCCNC(=O)CCC(=O)N([O-])CCCCCNC(=O)CCC(=O)N([O-])CCCCCN.[Fe+3] [FO, ferrioxamine B]
- metal exchange rates or displaced substrate rates [12]: 83%
- substrates bound to YxeB except DFO [12]: 0.166 nmol/mL sample
- metal exchange rates or displaced substrate rates [13]: 86%
- substrates bound to YxeB except DFO [13]: 0.172 nmol/mL sample
- metal (Ga, Fe, Cr) contained in the YxeB complexes [14]: > 0.15 nmol/mL reaction solution
- amounts of metal transferred after 5 min incubation [14]: 0.14–0.18 nmol/mL reaction solution
- Ga and Fe transferred to the DFO:YxeB complex [14]: > 70%
- Kd (YxeB-S142-6×His [11]): 29.1 nM
- Kd (YxeB-L142-6×His [15]): 38.8 nM

Compound: CC(=O)N(O)CCC[C@@H]1NC(=O)CNC(=O)CNC(=O)CNC(=O)[C@H](CCCN(O)C(C)=O)NC(=O)[C@H](CCCN(O)C(C)=O)NC1=O.[Fe+3] [Fch, ferrichrome] (cyclo(GGG[Orn(N5-OH,N5-Ac)][Orn(N5-OH,N5-Ac)][Orn(N5-OH,N5-Ac)]))
- Kd (YxeB-L142-6×His [4]; [18]): 43 nM
- Fch bound to YxeB (displacement) ([5]; RP-HPLC, 0.2 nmol/mL Fch added, 40 min): 0.037 nmol/mL sample
- metal exchange rate (FO formed) ([5]; RP-HPLC, 40 min): 0%
- FO bound to YxeB (iron transferred to DFO) ([5]; RP-HPLC): 0 nmol/mL sample
- amount of Fch bound to the protein ([5]; displacement mechanism, 0.2 μM Fch, 40 min): 0.037 µM
- pFe^III [10]: 25.2
- Kd (YxeB-S142-6×His [1]; [18]): 29.3 nM
- binding assay (HPLC) (YxeB-S142-6×His [2]): bound ^d
- binding assay (HPLC) (YxeB-L142-6×His [3]): bound ^d

Compound: O=C([O-])CN(CCN(CC(=O)[O-])CC(=O)[O-])CC(=O)[O-].[Fe+3] [Fe-EDTA]
- metal exchange rate (FO formed) ([5]; RP-HPLC, 40 min): ≤ 1%
- FO bound to YxeB (iron transferred to DFO) ([5]; RP-HPLC): 0.003 nmol/mL sample
- pFe^III [10]: 23.4

Compound: O=C(N[C@H]1COC(=O)[C@@H](NC(=O)c2cccc([O-])c2[O-])COC(=O)[C@@H](NC(=O)c2cccc([O-])c2[O-])COC1=O)c1cccc([O-])c1[O-].[Fe+3] [Fe-Ent, Fe-enterobactin]
- metal exchange rate (FO formed) ([5]; RP-HPLC, 40 min): ≤ 5%
- pFe^III [10]: 34.3

Compound: CC(=O)N(O)CCCCCNC(=O)CCC(=O)N(O)CCCCCNC(=O)CCC(=O)N(O)CCCCCN.[Ga+3] [Ga-DFO]
- Kd (YxeB-L142-6×His [4]; [17]): 59.2 nM
- Kd (YxeB-S142-6×His [1]; [17]): 44.6 nM
- metal exchange rates or displaced substrate rates [12]: 83%
- substrates bound to YxeB except DFO [12]: 0.165 nmol/mL sample
- binding assay (HPLC) (YxeB-S142-6×His [2]): bound ^d
- metal exchange rates or displaced substrate rates [13]: 78%
- substrates bound to YxeB except DFO [13]: 0.155 nmol/mL sample
- metal (Ga, Fe, Cr) contained in the YxeB complexes [14]: > 0.15 nmol/mL reaction solution
- amounts of metal transferred after 5 min incubation [14]: 0.14–0.18 nmol/mL reaction solution
- Ga and Fe transferred to the DFO:YxeB complex [14]: > 70%
- binding assay (HPLC) (YxeB-L142-6×His [3]): bound ^d
- Ga or Cr in the cells (import) [16]: contained Ga or Cr in the cells

Compound: C=CC1=C(C)c2cc3[n-]c(cc4[n-]c(cc5nc(cc1n2)C(C)=C5C=C)c(C)c4CCC(=O)O)c(CCC(=O)O)c3C.O.[Fe+2] [hematin]
- metal exchange rate (FO formed) ([5]; RP-HPLC, 40 min): ≤ 1%
- FO bound to YxeB (iron transferred to DFO) ([5]; RP-HPLC): 0.003 nmol/mL sample

Compound: ferric citrate [Fe-Cit]
- metal exchange rate (FO formed) ([5]; RP-HPLC, 40 min): 45%
- FO bound to YxeB (iron transferred to DFO) ([5]; RP-HPLC): 0.089 nmol/mL sample
